Results taken from ChEMBL document CHEMBL3734675, “Synthesis, antimycobacterial and antibacterial activity of fluoroquinolone derivatives containing an 3-alkoxyimino-4-(cyclopropylanimo)methylpyrrolidine moiety” (2015).
Converted amounts (≈) assume the structure as drawn.

Legend:
Type in all cases: functional
Escherichia coli [1] = assay: Antibacterial activity against Escherichia coli ATCC 25922 after 18 to 24 hrs by two-fold serial dilution method
Outline: (§1)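 Twofold serial dilution in agar media against Gram-positive and Gram-negative strains. Plates incubated at 35 °C for 18–24 h. MIC read as the lowest compound concentration giving complete inhibition of bacterial growth.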

Escherichia coli [2] = assay: Antibacterial activity against extended-spectrum beta-lactamase producing Escherichia coli 14-1 after 18 to 24 hrs by two-fold serial dilution method; outline: as §1
Escherichia coli [3] = assay: Antibacterial activity against extended-spectrum beta-lactamase producing Escherichia coli 14-2 after 18 to 24 hrs by two-fold serial dilution method; outline: as §1
Escherichia coli [4] = assay: Antibacterial activity against Escherichia coli 14-1 after 18 to 24 hrs by two-fold serial dilution method; outline: as §1
Escherichia coli [5] = assay: Antibacterial activity against Escherichia coli 14-2 after 18 to 24 hrs by two-fold serial dilution method; outline: as §1
Klebsiella pneumoniae [6] = assay: Antibacterial activity against extended-spectrum beta-lactamase producing Klebsiella pneumoniae 14-17 after 18 to 24 hrs by two-fold serial dilution method; outline: as §1
Klebsiella pneumoniae [7] = assay: Antibacterial activity against extended-spectrum beta-lactamase producing Klebsiella pneumoniae 14-18 after 18 to 24 hrs by two-fold serial dilution method; outline: as §1
Klebsiella pneumoniae [8] = assay: Antibacterial activity against extended-spectrum beta-lactamase producing Klebsiella pneumoniae 14-19 after 18 to 24 hrs by two-fold serial dilution method; outline: as §1
Klebsiella pneumoniae [9] = assay: Antibacterial activity against Klebsiella pneumoniae 14-1 after 18 to 24 hrs by two-fold serial dilution method; outline: as §1
Klebsiella pneumoniae [10] = assay: Antibacterial activity against Klebsiella pneumoniae 14-2 after 18 to 24 hrs by two-fold serial dilution method; outline: as §1
Klebsiella pneumoniae [11] = assay: Antibacterial activity against Klebsiella pneumoniae 14-3 after 18 to 24 hrs by two-fold serial dilution method; outline: as §1
Klebsiella pneumoniae [12] = assay: Antibacterial activity against Klebsiella pneumoniae 14-4 after 18 to 24 hrs by two-fold serial dilution method; outline: as §1
Pseudomonas aeruginosa [13] = assay: Antibacterial activity against Pseudomonas aeruginosa ATCC 27853 after 18 to 24 hrs by two-fold serial dilution method; outline: as §1
Pseudomonas aeruginosa [14] = assay: Antibacterial activity against Pseudomonas aeruginosa 14-9 after 18 to 24 hrs by two-fold serial dilution method; outline: as §1
Pseudomonas aeruginosa [15] = assay: Antibacterial activity against Pseudomonas aeruginosa 14-14 after 18 to 24 hrs by two-fold serial dilution method; outline: as §1
Pseudomonas aeruginosa [16] = assay: Antibacterial activity against Pseudomonas aeruginosa 14-15 after 18 to 24 hrs by two-fold serial dilution method; outline: as §1
Pseudomonas aeruginosa [17] = assay: Antibacterial activity against Pseudomonas aeruginosa 14-16 after 18 to 24 hrs by two-fold serial dilution method; outline: as §1
Staphylococcus aureus [18] = assay: Antibacterial activity against Staphylococcus aureus CMCC 26003 after 18 to 24 hrs by two-fold serial dilution method; outline: as §1
Staphylococcus aureus [19] = assay: Antibacterial activity against methicillin-sensitive Staphylococcus aureus 14-1 after 18 to 24 hrs by two-fold serial dilution method; outline: as §1
Staphylococcus aureus [20] = assay: Antibacterial activity against methicillin-sensitive Staphylococcus aureus 14-3 after 18 to 24 hrs by two-fold serial dilution method; outline: as §1
Staphylococcus aureus [21] = assay: Antibacterial activity against methicillin-sensitive Staphylococcus aureus 14-4 after 18 to 24 hrs by two-fold serial dilution method; outline: as §1
Staphylococcus aureus [22] = assay: Antibacterial activity against methicillin-resistant Staphylococcus aureus 14-4 after 18 to 24 hrs by two-fold serial dilution method
Outline: (§2)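 Agar media, standard twofold serial dilution. MIC is the lowest concentration giving complete inhibition of bacterial growth after incubation at 35 °C for 18–24 h. Ciprofloxacin and levofloxacin were run as comparators.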

Staphylococcus aureus [23] = assay: Antibacterial activity against methicillin-resistant Staphylococcus aureus 14-5 after 18 to 24 hrs by two-fold serial dilution method; outline: as §2
[24] = test system: Staphylococcus epidermidis; assay: Antibacterial activity against methicillin-sensitive Staphylococcus epidermidis 14-2 after 18 to 24 hrs by two-fold serial dilution method; outline: as §1
[25] = test system: Staphylococcus epidermidis; assay: Antibacterial activity against methicillin-resistant Staphylococcus epidermidis 14-21 after 18 to 24 hrs by two-fold serial dilution method; outline: as §2
[26] = test system: Staphylococcus epidermidis; assay: Antibacterial activity against methicillin-resistant Staphylococcus epidermidis 14-22 after 18 to 24 hrs by two-fold serial dilution method; outline: as §2
[27] = test system: Staphylococcus epidermidis; assay: Antibacterial activity against methicillin-resistant Staphylococcus epidermidis 14-37 after 18 to 24 hrs by two-fold serial dilution method; outline: as §2
[28] = test system: Staphylococcus epidermidis; assay: Antibacterial activity against methicillin-resistant Staphylococcus epidermidis 14-39 after 18 to 24 hrs by two-fold serial dilution method; outline: as §2
Streptococcus pneumoniae = assay: Antibacterial activity against methicillin-resistant Streptococcus pneumoniae ATCC 19615 after 18 to 24 hrs by two-fold serial dilution method; outline: as §2
Enterococcus faecium [29] = assay: Antibacterial activity against Enterococcus faecium 14-2 after 18 to 24 hrs by two-fold serial dilution method; outline: as §1
Enterococcus faecium [30] = assay: Antibacterial activity against Enterococcus faecium 14-5 after 18 to 24 hrs by two-fold serial dilution method; outline: as §1
Enterococcus faecium [31] = assay: Antibacterial activity against Enterococcus faecium 14-6 after 18 to 24 hrs by two-fold serial dilution method; outline: as §1
Enterococcus faecalis [32] = assay: Antibacterial activity against Enterococcus faecalis 14-1 after 18 to 24 hrs by two-fold serial dilution method; outline: as §1
Enterococcus faecalis [33] = assay: Antibacterial activity against Enterococcus faecalis 14-2 after 18 to 24 hrs by two-fold serial dilution method; outline: as §1
Staphylococcus aureus [34] = assay: Potency index, ratio of ciprofloxacin MIC to compound MIC for methicillin-resistant Staphylococcus aureus 14-4
Staphylococcus aureus [35] = assay: Potency index, ratio of ciprofloxacin MIC to compound MIC for methicillin-resistant Staphylococcus aureus 14-5
[36] = test system: Staphylococcus epidermidis; assay: Potency index, ratio of ciprofloxacin MIC to compound MIC for methicillin-resistant Staphylococcus epidermidis 14-21
[37] = test system: Staphylococcus epidermidis; assay: Potency index, ratio of ciprofloxacin MIC to compound MIC for methicillin-resistant Staphylococcus epidermidis 14-22
[38] = test system: Staphylococcus epidermidis; assay: Potency index, ratio of ciprofloxacin MIC to compound MIC for methicillin-resistant Staphylococcus epidermidis 14-37
[39] = test system: Staphylococcus epidermidis; assay: Potency index, ratio of ciprofloxacin MIC to compound MIC for methicillin-resistant Staphylococcus epidermidis 14-39
Enterococcus faecium [40] = assay: Potency index, ratio of ciprofloxacin MIC to compound MIC for Enterococcus faecium 14-2
Enterococcus faecium [41] = assay: Potency index, ratio of ciprofloxacin MIC to compound MIC for Enterococcus faecium 14-5
Enterococcus faecium [42] = assay: Potency index, ratio of ciprofloxacin MIC to compound MIC for Enterococcus faecium 14-6
Enterococcus faecalis [43] = assay: Potency index, ratio of ciprofloxacin MIC to compound MIC for Enterococcus faecalis 14-1
Enterococcus faecalis [44] = assay: Potency index, ratio of ciprofloxacin MIC to compound MIC for Enterococcus faecalis 14-2
Staphylococcus aureus [45] = assay: Potency index, ratio of levofloxacin MIC to compound MIC for methicillin-resistant Staphylococcus aureus 14-4
Staphylococcus aureus [46] = assay: Potency index, ratio of levofloxacin MIC to compound MIC for methicillin-resistant Staphylococcus aureus 14-5
[47] = test system: Staphylococcus epidermidis; assay: Potency index, ratio of levofloxacin MIC to compound MIC for methicillin-resistant Staphylococcus epidermidis 14-21
[48] = test system: Staphylococcus epidermidis; assay: Potency index, ratio of levofloxacin MIC to compound MIC for methicillin-resistant Staphylococcus epidermidis 14-22
[49] = test system: Staphylococcus epidermidis; assay: Potency index, ratio of levofloxacin MIC to compound MIC for methicillin-resistant Staphylococcus epidermidis 14-37
[50] = test system: Staphylococcus epidermidis; assay: Potency index, ratio of levofloxacin MIC to compound MIC for methicillin-resistant Staphylococcus epidermidis 14-39
Enterococcus faecium [51] = assay: Potency index, ratio of levofloxacin MIC to compound MIC for Enterococcus faecium 14-2
Enterococcus faecium [52] = assay: Potency index, ratio of levofloxacin MIC to compound MIC for Enterococcus faecium 14-5
Enterococcus faecium [53] = assay: Potency index, ratio of levofloxacin MIC to compound MIC for Enterococcus faecium 14-6
Enterococcus faecalis [54] = assay: Potency index, ratio of levofloxacin MIC to compound MIC for Enterococcus faecalis 14-1
Enterococcus faecalis [55] = assay: Potency index, ratio of levofloxacin MIC to compound MIC for Enterococcus faecalis 14-2

In the case of O=C(O)c1cn2c3c(c(N4C/C(=N/OCc5ccccc5)C(CNC5CC5)C4)c(F)cc3c1=O)OC[C@@H]2CF (stereo partly specified), the MIC (Escherichia coli [1]) is reported as 1 µg/mL (≈ 1.86 µM), the MIC (Escherichia coli [2]) is reported as 4 µg/mL (≈ 7.43 µM) and the MIC (Escherichia coli [3]) is reported as over 64 µg/mL. For the same compound, the MIC (Escherichia coli [4]) was over 64 µg/mL, the MIC (Escherichia coli [5]) was over 64 µg/mL and the MIC (Klebsiella pneumoniae [6]) was 64 µg/mL (≈ 119 µM). It also gave an MIC (Klebsiella pneumoniae [7]) of 32 µg/mL (≈ 59.4 µM), an MIC (Klebsiella pneumoniae [8]) of 32 µg/mL (≈ 59.4 µM) and an MIC (Klebsiella pneumoniae [9]) of 64 µg/mL (≈ 119 µM). For the same compound, the MIC (Klebsiella pneumoniae [10]) was 32 µg/mL (≈ 59.4 µM), the MIC (Klebsiella pneumoniae [11]) was 64 µg/mL (≈ 119 µM) and the MIC (Klebsiella pneumoniae [12]) was over 64 µg/mL. It also gave an MIC (Pseudomonas aeruginosa [13]) of 32 µg/mL (≈ 59.4 µM), an MIC (Pseudomonas aeruginosa [14]) of 32 µg/mL (≈ 59.4 µM) and an MIC (Pseudomonas aeruginosa [15]) of 64 µg/mL (≈ 119 µM). The MIC (Pseudomonas aeruginosa [16]) was 64 µg/mL (≈ 119 µM), the MIC (Pseudomonas aeruginosa [17]) was 32 µg/mL (≈ 59.4 µM) and the MIC (Staphylococcus aureus [18]) was under 0.008 µg/mL. It also gave an MIC (Staphylococcus aureus [19]) of 1 µg/mL (≈ 1.86 µM), an MIC (Staphylococcus aureus [20]) of 0.015 µg/mL (≈ 0.0279 µM) and an MIC (Staphylococcus aureus [21]) of 0.03 µg/mL (≈ 0.0557 µM). For the same compound, the MIC (Staphylococcus aureus [22]) was 2 µg/mL (≈ 3.71 µM), the MIC (Staphylococcus aureus [23]) was 4 µg/mL (≈ 7.43 µM) and the MIC [24] was 8 µg/mL (≈ 14.9 µM). For the same compound, the MIC [25] was 2 µg/mL (≈ 3.71 µM), the MIC [26] was 2 µg/mL (≈ 3.71 µM) and the MIC [27] was 2 µg/mL (≈ 3.71 µM). For the same compound, the MIC [28] was 2 µg/mL (≈ 3.71 µM), the MIC (Streptococcus pneumoniae) was 0.125 µg/mL (≈ 0.232 µM) and the MIC (Enterococcus faecium [29]) was 1 µg/mL (≈ 1.86 µM). It also gave an MIC (Enterococcus faecium [30]) of 8 µg/mL (≈ 14.9 µM), an MIC (Enterococcus faecium [31]) of 8 µg/mL (≈ 14.9 µM) and an MIC (Enterococcus faecalis [32]) of 1 µg/mL (≈ 1.86 µM). The MIC (Enterococcus faecalis [33]) was 0.25 µg/mL (≈ 0.464 µM), the Ratio (Staphylococcus aureus [34]) was 2 and the Ratio (Staphylococcus aureus [35]) was 2. It also gave a Ratio [36] of 2, a Ratio [37] of 2 and a Ratio [38] of 2. It also gave a Ratio [39] of 2, a Ratio (Enterococcus faecium [40]) of 2 and a Ratio (Enterococcus faecium [41]) of 2. For the same compound, the Ratio (Enterococcus faecium [42]) was 2, the Ratio (Enterococcus faecalis [43]) was 2 and the Ratio (Enterococcus faecalis [44]) was 2. For the same compound, the Ratio (Staphylococcus aureus [45]) was 2, the Ratio (Staphylococcus aureus [46]) was 2 and the Ratio [47] was 2. It also gave a Ratio [48] of 2, a Ratio [49] of 2 and a Ratio [50] of 2. It also gave a Ratio (Enterococcus faecium [51]) of 2, a Ratio (Enterococcus faecium [52]) of 2 and a Ratio (Enterococcus faecium [53]) of 2. It also gave a Ratio (Enterococcus faecalis [54]) of 2 and a Ratio (Enterococcus faecalis [55]) of 2.
